# This is a sample that favours compounds with a hit; in the whole collection about 2.2% have one here.
# SKN-1 block – suppressors of acrylamide-induced Pgst-4::GFP reporter in worms, primary screen, SKN-1 inhibitor project, whole organism, uHTS, GFP/RFP fluorescence ratio, strain VP596; inhibition, % at 21.8 µM; AID 624304, 2012; actives 0.49% (n = 360,000); C. elegans VP596 Pgst-4::GFP/RFP ratio, 24 h;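 active = interference check ratio from 0.5 to 1.5 plus GFP to RFP signal ratio inhibition reaching or exceeding a fixed threshold, cut at about 30% in these data, passing the limit was not always enough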
# MT1-MMP act inh – blockers of MT1-MMP proenzyme processing, primary screen, HT1080 RFP-PRO-GFP cells, GFP/RFP fluorescence; GFP/RFP ratio fluorescence, overnight; percent of plate control window, DMSO zero; Matrix metalloproteinase-14 (Homo sapiens), P50281; GFP/RFP ratio change, % at 20 µM; actives 0.061% (n = 360,000);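 active = GFP/RFP ratio change of at least 30% with cell ATP level not reduced by more than half and red fluorescence within 50% of control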
#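 Material: RFP-PRO-GFP reporter HT1080 cells. Dosing: single-point 20 µM compound, 1% DMSO. Controls: DMSO and RFP-L50D-GFP cell wells. Timing: cells overnight before dosing, compound overnight, 37 °C, 5% CO2. Measure: GFP/RFP fluorescence ratio.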
# KLK7 zymogen act – proKLK7 zymogen activators, primary screen, biochemical, fluorescence intensity. Kallikrein-7 (Homo sapiens), P49862. actives 0.9% (n = 370,000). activation, % at 7 µM. purified proKLK7, EDANS-DABCYL substrate fluorescence; 100% is mature enzyme control, 0% vehicle;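 active = activation above the mean of all tested compounds plus 3 SD, computed per campaign excluding outliers beyond control limits, cut at about 13% in these data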
# DDE Tn7 FP inh – inhibitors of Tn7 peptide binding to fibrin DD(E), primary screen, biochemical, fluorescence polarization, human fibrin, Tn7 probe; FP displacement of FITC-Tn7 peptide from fibrin DD(E); 0% = median of compound wells per plate; inhibition, % at 8.3 µM; actives 0.13% (n = 370,000); AID 720508, 2013;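 active = inhibition above the mean of compounds falling within the control limits plus 3 SD of them, cut at about 14% in these data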
# Target sequence (P02675 whole entry, looked up): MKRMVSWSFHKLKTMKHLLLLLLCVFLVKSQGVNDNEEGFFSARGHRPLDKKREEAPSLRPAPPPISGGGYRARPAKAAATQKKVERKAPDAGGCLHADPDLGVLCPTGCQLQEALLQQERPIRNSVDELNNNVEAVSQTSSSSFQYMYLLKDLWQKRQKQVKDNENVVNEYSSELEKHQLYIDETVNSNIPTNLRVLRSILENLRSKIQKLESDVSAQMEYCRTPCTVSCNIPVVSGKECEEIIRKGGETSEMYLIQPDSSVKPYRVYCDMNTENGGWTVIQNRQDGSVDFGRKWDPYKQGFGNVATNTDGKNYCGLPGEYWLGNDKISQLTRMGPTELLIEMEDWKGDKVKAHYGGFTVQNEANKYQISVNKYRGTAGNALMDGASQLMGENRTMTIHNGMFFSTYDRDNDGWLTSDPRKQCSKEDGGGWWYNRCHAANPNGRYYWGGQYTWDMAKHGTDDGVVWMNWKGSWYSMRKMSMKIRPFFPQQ
#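 Test system: human clot-derived fibrin DD(E) complex / Quantity: 2 µM final DD(E) protein / Incubation: 10 min plus 3 h, room temperature / Measured by: fluorescence polarization / Benchmarks: high control of 10 µM Aha-Tn7 peptide / Replicates: singlicate testing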
# Tn6 DDE FP – inhibitors of Tn6 peptide binding to fibrin DD(E), primary screen, biochemical, fluorescence polarization, human fibrin, Tn6 probe | Fibrinogen beta chain (Homo sapiens), P02675 | Fibrin DD(E) TRITC-Tn6 fluorescence polarization displacement | inhibition, % at 8.3 µM | actives 0.21% (n = 370,000) | AID 720509, 2013;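 active = inhibition above a per-campaign cutoff: mean of compounds within control limits plus 3 SD, cut at about 15% in these data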
# Neddyl block – inhibitors of cullin neddylation, primary screen, biochemical, TR-FRET, uHTS, NAE and Ubc12; NEDD8-conjugating enzyme Ubc12 (Homo sapiens) + NEDD8-activating enzyme E1 regulatory …; actives 0.58% (n = 360,000); calls only at 25 µM; AID 651699, 2012; in the data active = inhibition above about 36%
# proKLK7 act conf – proKLK7 zymogen activators, confirmation, biochemical, fluorescence intensity, triplicate; shares compounds with KLK7 zymogen act; purified proKLK7, EDANS-DABCYL substrate fluorescence; scaled: vehicle 0, mature enzyme 100; activation, % at 7 µM; actives 68% (n = 3,200);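 active = activation, as change over the incubation, above the mean of all tested compounds plus 3 SD, cut at about 13% in these data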
# EDANS-DABCYL int – EDANS-DABCYL substrate optical interference, artefact control for kallikrein-7 zymogen activator project, biochemical, fluorescence intensity, high throughput | shares compounds with KLK7 zymogen act | no enzyme, 4 h; solvent 0%, active enzyme control 100% | activation, % at 7 µM | actives 80% (n = 3,200);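 active = activation above the all-compound mean plus 3 SD, ignoring values outside control-based bounds, cut at about 4.8% in these data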;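 also: value is the 4 h activation minus the activation read at time zero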
# Hits are given with their value; . = inactive; / = no result given; + = active, no number.
SMILES,SKN-1 block,MT1-MMP act inh,KLK7 zymogen act,DDE Tn7 FP inh,Tn6 DDE FP,Neddyl block,proKLK7 act conf,EDANS-DABCYL int
O=C(Nc1nccs1)c1ccc(Br)cc1,.,.,.,.,.,.,/,/
COc1ncccc1-c1cnc2cccnn12,.,.,34,.,.,/,58,58
CCOC(=O)C(C)On1c(-c2ccccc2)nc2ccc([N+](=O)[O-])cc21 (stereo not drawn),.,.,.,.,.,.,/,/
Cc1ccc(S(=O)(=O)c2c(N)n(NC(=O)C3CC3)c3nc4ccccc4nc23)cc1,.,.,37.1,.,.,/,.,4.1
COc1ccc(-c2cc(C(=O)NCCN3CCOCC3)c3ccccc3n2)cc1,.,.,14.8,.,.,/,.,.
COc1ccc(-c2cc(C(F)(F)F)n3nc(C(=O)NCCN4CCOCC4)cc3n2)cc1,.,.,.,.,.,/,/,/
CC(=O)c1cc2cc(O)ccc2o1,.,.,83,.,.,/,71,64
COc1cccc(-c2cc(C(F)(F)F)c(C#N)c(=O)[nH]2)c1,.,.,16.7,.,.,/,39.6,51.4
O=C(C[C@H]1C[C@H](C(=O)N2CCOCC2)[C@@]2(CCC3CCCC3)c3[nH]c4cc(-c5ccco5)ccc4c3CCN2C1=O)NCCC1=CCCCC1,.,.,/,/,/,/,/,/
COc1ccc2cc3c(N)nn(C(=O)C4CCC(C(C)(C)C)CC4)c3nc2c1 (stereo not drawn),.,.,.,.,.,.,/,/
O=C(NC(=S)Nc1ccccn1)c1cc(-c2ccccc2)nc2ccccc12,.,.,.,.,.,.,/,/
CCCCN(CC)CCNC(=O)CCC(=O)Nc1ccc2nc(N3CCN(C)CC3)cc(C)c2c1,.,.,78.3,.,.,/,106.5,115.0
COc1ccc2cc(-c3nc4ccccc4n3C)c(=O)oc2c1,.,.,22.1,.,.,/,38.8,34.8
CN(C)c1c(-c2ccccc2)cc(-c2ccccc2)[nH]c1=O,.,.,15.6,.,.,.,.,4.9
CCN(CC)CCNc1nc(SC)nc2sc3c(c12)CCN(C)C3,.,.,.,.,.,.,/,/
CC(C)(C)NC(=O)C[C@H]1C[C@H](C(=O)N2CCCCC2)[C@@]2(CCc3ccccc3)c3[nH]c4cc(-c5ccco5)ccc4c3CCN2C1=O,.,.,.,.,.,/,/,/
Cc1ccc(S(=O)(=O)CCC(=O)N2CCN(c3ccc(Cl)cc3)CC2)cc1,.,.,.,.,.,.,/,/
CN1C(=CC=C2C=C(I)C(=O)C(I)=C2)C(C)(C)c2ccccc21,.,.,.,.,.,.,/,/
O=c1oc2cc(O)ccc2c2oc3cc(O)ccc3c12,.,.,72,.,.,/,62,72
FC(F)(F)c1cnc(/C=C/Nc2ccccc2Cl)c(Cl)c1,.,.,.,.,.,.,/,/
O=c1oc2ccccc2n1Cc1cccc(F)c1,.,.,.,.,.,.,/,/
N=c1c(C(=O)NCc2ccc(F)cc2)cc2c(=O)n3ccccc3nc2n1Cc1cccnc1,.,.,26,.,.,/,.,.
COc1cc2c(cc1OC)CN(C1CCCN(Cc3cccc(C(C)=O)c3)C1)CC2 (stereo not drawn),.,.,22.9,.,.,.,.,11.5
c1ccc2c(c1)NC1(CCCCC1)n1c-2nc2ccccc21,.,.,63.3,.,.,/,.,12.1
COc1ccc(N(C(=O)c2snc(C(N)=O)c2N)C(C(=O)NC2CCCC2)c2ccc(F)cc2)c(OC)c1 (stereo not drawn),.,.,.,.,.,/,/,/
SMILES,SKN-1 block,MT1-MMP act inh,KLK7 zymogen act,DDE Tn7 FP inh,Tn6 DDE FP,Neddyl block,proKLK7 act conf,EDANS-DABCYL int
O=c1cc(CSc2ccccn2)c2ccccc2[nH]1,.,.,.,.,.,.,/,/
CSc1nnc(-c2cccn(Cc3ccccc3)c2=O)o1,.,.,12.7,.,.,/,25.7,38.1
CCOC(=O)c1cc(-c2ccncc2)nc2c1c(C)nn2C,.,.,.,.,.,/,/,/
CCC(O)(CC)C(=O)N=Nc1c(O)[nH]c2ccccc12,.,.,.,.,.,.,/,/
O=C(Nc1nccs1)c1ccc(N2CCOCC2)c([N+](=O)[O-])c1,.,.,13.1,.,.,.,.,.
CCCC(NC(=O)Cc1c(C)c2c(cc(C)c3c(C)coc32)oc1=O)C(=O)O (stereo not drawn),.,.,25.8,.,.,/,.,.
N#Cc1nc(Cc2ccccc2)oc1NCc1ccccc1Cl,.,.,.,.,.,.,/,/
COC(=O)c1cc(-c2c(C)oc3cc(O)ccc3c2=O)c(C)o1,.,.,.,.,.,/,/,/
CCOC(=O)c1cc(-c2ccco2)nc2c1c(C)nn2CCC#N,.,.,31.6,.,.,/,.,.
CC1CCC(C(C)C)C(OC(=O)COC(=O)c2ccc(N)cc2)C1 (stereo not drawn),.,.,.,.,.,.,/,/
COc1ccc(NC(=O)c2ccco2)cn1,.,.,.,.,.,.,/,/
O=C1Nc2ccc(S(=O)(=O)N3CCOCC3)c3cccc1c23,.,.,34.5,.,.,/,58.4,56.6
Cc1ccc(-c2cc(C(=O)NCCN3CCOCC3)c3ccccc3n2)o1,.,.,48.6,.,.,/,49.4,66.0
COc1ccccc1OCCOc1ccccc1/C=N/n1cnnc1,.,.,.,.,.,.,/,/
CC(C)c1onc(C(=O)N2CCCCC2)c1[N+](=O)[O-],.,.,.,.,.,.,/,/
O=C(Nc1ccccc1)Nc1sccc1-c1nc2ccccc2s1,.,.,34.7,.,.,.,.,.
Cc1ccc([C@@H]2C3COCC=C3C(C#N)=C(N)C2(C#N)C#N)o1 (stereo partly drawn),.,.,13.0,.,.,.,53.5,50.5

# From PubChem BioAssay
